In ChEMBL document CHEMBL1145458, “Novel vanilloid receptor-1 antagonists: 1. Conformationally restricted analogues of trans-cinnamides” (J Med Chem, 2007):
Calls of active or inactive are those of the source. The calls are words filed in the database; no cut-off is given here.

Key:
[1] = target: T1, Transient receptor potential cation channel subfamily V member 1 (Rattus norvegicus, UniProt O35433); experiment: Antagonist activity at rat TRPV1 expressed in CHO cells assessed as inhibition of capsaicin-induced calcium influx; type: functional, cell-based
Method in brief: (§1)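 Human or rat TRPV1-CHO cells were preincubated with compound for 2 min at room temperature in HBSS with 0.1 mg/mL BSA and 1 mM HEPES pH 7.4. Cells were washed and radioactivity counted. IC50 is the mean of at least two experiments, triplicate per concentration, ±SEM.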

[2] = target: T1, Transient receptor potential cation channel subfamily V member 1; experiment: Antagonist activity at rat TRPV1 expressed in CHO cells assessed as inhibition of acid-induced calcium influx; type: functional, cell-based
Method in brief: (§2)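 CHO cells stably transfected with human or rat TRPV1 were preincubated with compound for 2 min at room temperature. After washout, uptake was read by scintillation counting. IC50 values come from inhibition curves, averaging at least two experiments run in triplicate.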

[3] = target: T2, Transient receptor potential cation channel subfamily V member 1 (Homo sapiens, UniProt Q8NER1); experiment: Agonist activity at TRPV1 expressed in CHO cells; type: functional, cell-based
[4] = target: T2, Transient receptor potential cation channel subfamily V member 1; experiment: Antagonist activity at human TRPV1 expressed in CHO cells assessed as inhibition of capsaicin-induced calcium influx; type: functional, cell-based; method in brief: as §1
[5] = target: T2, Transient receptor potential cation channel subfamily V member 1; experiment: Antagonist activity at human TRPV1 expressed in CHO cells assessed as inhibition of acid-induced calcium influx; type: functional, cell-based; method in brief: as §2
[6] = Bioavailability in Sprague-Dawley rat at 5 mg/kg, po; type: ADME, organism-based; conditions: in vivo
Method in brief: (§3)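 Sprague-Dawley rats were dosed orally at 5 mg/kg as a suspension in 5% Tween 80 in Oraplus. Cmax, tmax, AUC0-∞ and oral bioavailability were determined. Values are means of n = 2 animals per study, or of five studies.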

[7] = AUC (0-infinity) in Sprague-Dawley rat at 5 mg/kg, po; type: ADME, organism-based; design: time infinity, dose 5 mg/kg, route oral; conditions: plasma; method in brief: as §3
[8] = AUC (0-infinity) in Sprague-Dawley rat at 2 mg/kg, iv; type: ADME, organism-based; design: time infinity, dose 2 mg/kg, route intravenous; conditions: plasma
Method in brief: (§4)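 Male Sprague-Dawley rats received a single intravenous dose of 2 mg/kg given as a solution in DMSO. Plasma AUC0-∞, clearance, Vss and t1/2 were derived. Values are means of n = 2 animals per study, or of four studies.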

[9] = Volume of distribution at steady state in Sprague-Dawley rat at 2 mg/kg, iv; type: ADME, organism-based; design: dose 2 mg/kg, route intravenous; conditions: in vivo, read-out: Vss; method in brief: as §4
[10] = Clearance in Sprague-Dawley rat at 2 mg/kg, iv; type: ADME, organism-based; design: dose 2 mg/kg, route intravenous; conditions: in vivo; method in brief: as §4
[11] = Cmax in Sprague-Dawley rat at 5 mg/kg, po; type: ADME, organism-based; design: dose 5 mg/kg, route oral; conditions: in vivo; method in brief: as §3
[12] = Tmax in Sprague-Dawley rat at 5 mg/kg, po; type: ADME, organism-based; design: dose 5 mg/kg, route oral; conditions: in vivo; method in brief: as §3
[13] = Half life in Sprague-Dawley rat at 2 mg/kg, iv; type: ADME, organism-based; design: dose 2 mg/kg, route intravenous; conditions: in vivo; method in brief: as §4
Rattus norvegicus = experiment: Blockade of capsaicin-induced hypothermic response in Sprague-Dawley rat at 40 mg/kg, po; type: functional, organism-based; design: dose 40 mg/kg
Method in brief: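 Male Sprague-Dawley rats (175–250 g) had core temperature monitored by radiotelemetry, with a 30 min baseline. Compound or vehicle was given by oral gavage in OraPlus/5% Tween-80 (5 mL/kg), at 40 mg/kg p.o., n = 8 per group. After 90 min, capsaicin 10 mg/kg or vehicle was injected intraperitoneally.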

[14] = AUC (0-infinity) in Sprague-Dawley rat at 3 mg/kg, iv; type: ADME, organism-based; design: time infinity, dose 3 mg/kg, route intravenous; conditions: plasma

T1 sequence (O35433 whole entry): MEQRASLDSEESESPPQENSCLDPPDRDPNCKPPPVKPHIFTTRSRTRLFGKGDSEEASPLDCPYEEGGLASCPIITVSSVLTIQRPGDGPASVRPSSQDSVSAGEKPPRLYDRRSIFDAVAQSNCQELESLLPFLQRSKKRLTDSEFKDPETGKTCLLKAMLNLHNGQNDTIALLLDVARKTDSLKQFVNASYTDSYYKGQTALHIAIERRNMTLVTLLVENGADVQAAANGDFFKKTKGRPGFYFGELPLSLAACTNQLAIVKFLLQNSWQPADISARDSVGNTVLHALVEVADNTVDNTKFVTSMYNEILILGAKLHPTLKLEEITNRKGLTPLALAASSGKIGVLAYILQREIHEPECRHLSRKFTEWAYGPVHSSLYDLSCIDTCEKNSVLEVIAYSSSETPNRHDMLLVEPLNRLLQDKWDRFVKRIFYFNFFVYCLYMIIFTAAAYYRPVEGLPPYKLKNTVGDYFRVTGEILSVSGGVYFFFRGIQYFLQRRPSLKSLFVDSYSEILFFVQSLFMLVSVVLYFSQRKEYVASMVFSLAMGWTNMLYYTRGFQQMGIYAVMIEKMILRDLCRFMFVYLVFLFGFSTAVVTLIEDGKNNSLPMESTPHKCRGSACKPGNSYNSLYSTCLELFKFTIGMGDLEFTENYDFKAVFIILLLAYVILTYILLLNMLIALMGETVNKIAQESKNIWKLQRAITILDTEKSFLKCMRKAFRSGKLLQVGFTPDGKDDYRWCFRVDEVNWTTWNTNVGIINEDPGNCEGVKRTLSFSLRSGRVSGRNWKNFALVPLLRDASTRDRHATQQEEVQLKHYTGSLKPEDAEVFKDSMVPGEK
T2 sequence (Q8NER1 whole entry): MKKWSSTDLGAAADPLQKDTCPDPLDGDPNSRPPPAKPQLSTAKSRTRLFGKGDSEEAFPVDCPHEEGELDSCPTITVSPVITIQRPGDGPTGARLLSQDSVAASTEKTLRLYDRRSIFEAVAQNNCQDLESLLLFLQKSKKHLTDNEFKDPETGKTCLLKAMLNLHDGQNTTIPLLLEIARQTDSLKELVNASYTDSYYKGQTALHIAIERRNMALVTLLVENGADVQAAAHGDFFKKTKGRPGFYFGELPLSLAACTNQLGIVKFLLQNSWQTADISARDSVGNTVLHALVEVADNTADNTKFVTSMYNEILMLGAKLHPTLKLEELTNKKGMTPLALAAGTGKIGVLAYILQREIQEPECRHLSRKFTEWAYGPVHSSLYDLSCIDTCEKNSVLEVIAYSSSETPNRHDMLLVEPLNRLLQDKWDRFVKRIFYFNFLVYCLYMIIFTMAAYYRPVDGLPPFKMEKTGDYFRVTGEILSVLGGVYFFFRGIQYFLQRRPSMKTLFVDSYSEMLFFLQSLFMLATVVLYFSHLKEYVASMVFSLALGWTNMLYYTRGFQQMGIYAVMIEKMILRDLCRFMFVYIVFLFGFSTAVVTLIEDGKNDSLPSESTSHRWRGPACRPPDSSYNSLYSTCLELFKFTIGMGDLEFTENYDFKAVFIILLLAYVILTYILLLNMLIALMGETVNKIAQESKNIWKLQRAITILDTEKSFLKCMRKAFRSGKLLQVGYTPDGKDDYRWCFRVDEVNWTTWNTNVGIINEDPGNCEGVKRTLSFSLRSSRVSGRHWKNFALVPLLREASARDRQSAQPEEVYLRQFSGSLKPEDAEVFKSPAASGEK

Structure (SMILES): CC(C)(C)c1ccc(-c2cc(Sc3ccc4c(c3)OCCO4)ncn2)cc1
- IC50 [1]: > 4 µM
- IC50 [2]: > 4 µM
- EC50 [3]: > 4 µM

Structure (SMILES): CC(C)(C)c1ccc(-c2cc(Nc3ccc4c(c3)OCCO4)cnn2)cc1
- IC50 [1]: 0.84 µM
- IC50 [2]: > 4 µM
- EC50 [3]: > 4 µM

Structure (SMILES): CC(C)(C)c1ccc(-c2cncc(Nc3ccc4c(c3)OCCO4)n2)cc1
- IC50 [1]: > 4 µM
- IC50 [2]: > 4 µM
- EC50 [3]: > 4 µM

Structure (SMILES): CC(C)(C)c1ccc(-c2cnnc(Nc3ccc4c(c3)OCCO4)c2)cc1
- IC50 [1]: 0.78 µM
- IC50 [2]: > 4 µM
- EC50 [3]: > 4 µM

Structure (SMILES): CC(C)(C)c1ccc(-c2ncnc(Nc3ccc4c(c3)OCCO4)n2)cc1
- IC50 [1]: 0.76 µM
- IC50 [2]: > 4 µM
- EC50 [3]: > 4 µM

Structure (SMILES): CN(c1ccc2c(c1)OCCO2)c1cc(-c2ccc(C(C)(C)C)cc2)ncn1
- IC50 [1]: > 4 µM
- IC50 [2]: 2.2 µM
- EC50 [3]: > 4 µM

Structure (SMILES): CC(C)(C)c1ccc(-c2cncc(Nc3ccc4c(c3)OCCO4)c2)cc1
- IC50 [1]: 1.21 µM
- IC50 [2]: > 4 µM
- EC50 [3]: > 4 µM

Structure (SMILES): CC(C)(C)c1ccc(-c2ccnc(Nc3ccc4c(c3)OCCO4)n2)cc1
- IC50 [1]: > 4 µM
- IC50 [2]: > 4 µM
- EC50 [3]: > 4 µM

Structure (SMILES): CC(C)(C)c1ccc(-c2cccc(Nc3ccc4c(c3)OCCO4)c2)cc1
- IC50 [1]: > 4 µM
- IC50 [2]: > 4 µM
- EC50 [3]: > 4 µM

Structure (SMILES): CC(C)(C)c1ccc(-c2nccc(Nc3ccc4c(c3)OCCO4)n2)cc1
- IC50 [1]: > 4 µM
- IC50 [2]: > 4 µM
- EC50 [3]: > 4 µM

Structure (SMILES): CC(C)(C)c1ccc(-c2cc(Oc3ccc4c(c3)OCCO4)ncn2)cc1
- IC50 [2]: 0.67 µM
- EC50 [3]: > 4 µM

Structure (SMILES): CC(C)(C)c1ccc(-c2cccc(Nc3ccc4c(c3)OCCO4)n2)cc1
- IC50 [1]: > 4 µM
- IC50 [2]: > 4 µM
- EC50 [3]: > 4 µM

Structure (SMILES): CC(C)(C)c1ccc(-c2cc(Nc3ccc4c(c3)OCCO4)ncn2)cc1
- IC50 [1]: 0.12 µM
- IC50 [2]: 0.68 µM
- IC50 [4]: 0.051 µM
- IC50 [5]: 0.27 µM
- EC50 [3]: > 4 µM

Structure (SMILES): CC(C)(C)c1ccc(-c2cc(Nc3ccc4c(c3)OCCO4)ccn2)cc1
- IC50 [1]: > 4 µM
- IC50 [2]: > 4 µM
- EC50 [3]: > 4 µM

Structure (SMILES): FC(F)(F)c1ccc(-c2cc(Nc3ccc4cccnc4c3)ncn2)cc1
- IC50 [2]: 0.0066 µM
- bioavailability [6]: 6%
- AUC(0-inf) [7]: 0.094 µg·h/mL
- AUC(0-inf) [8]: 0.32 µg·h/mL
- Vd [9]: 3 L/kg
- clearance [10]: 3.1 L/h/kg
- Cmax [11]: 0.026 µg/mL
- Tmax [12]: 5 h
- IC50 [4]: 0.0006 µM
- half-life [13]: 1.7 h
- IC50 [5]: 0.0003 µM
- EC50 [3]: > 4 µM

Structure (SMILES): CC(C)(C)c1ccc(-c2cc(Nc3ccc4cccnc4c3)ncn2)cc1
- IC50 [1]: 0.002 µM
- IC50 [2]: 0.022 µM
- bioavailability [6]: 5%
- AUC(0-inf) [7]: 0.079 µg·h/mL
- AUC(0-inf) [8]: 0.34 µg·h/mL
- Vd [9]: 3.1 L/kg
- clearance [10]: 2.9 L/h/kg
- Cmax [11]: 0.034 µg/mL
- Tmax [12]: 0.5 h
- IC50 [4]: 0.0019 µM
- half-life [13]: 1.6 h
- IC50 [5]: 0.0069 µM
- EC50 [3]: > 4 µM

Structure (SMILES): FC(F)(F)c1ccc(-c2cc(Nc3ccc4c(c3)OCCO4)ncn2)cc1
- IC50 [1]: 0.43 µM
- IC50 [2]: 1.2 µM
- IC50 [4]: 0.12 µM
- IC50 [5]: 0.25 µM
- EC50 [3]: > 4 µM

Structure (SMILES): FC(F)(F)c1ccc(-c2cc(Oc3ccc4cccnc4c3)ncn2)cc1
- Activity (Rattus norvegicus): Active
- bioavailability [6]: 31%
- AUC(0-inf) [7]: 2.04 µg·h/mL
- AUC(0-inf) [8]: 1.59 µg·h/mL
- Vd [9]: 3 L/kg
- Cmax [11]: 0.3 µg/mL
- Tmax [12]: 1.2 h
- IC50 [4]: 0.0037 µM
- half-life [13]: 2.8 h
- IC50 [5]: 0.0042 µM
- EC50 [3]: > 4 µM

Structure (SMILES): CC(C)(C)c1ccc(-c2cc(Cc3ccc4c(c3)OCCO4)ncn2)cc1
- IC50 [1]: 0.914 µM
- IC50 [2]: > 4 µM
- EC50 [3]: > 4 µM

Structure (SMILES): CC(C)(C)c1ccc(/C=C/C(=O)Nc2ccc3c(c2)OCCO3)cc1
- AUC(0-inf) [14]: 0.68 µg·h/mL
- EC50 [3]: > 4 µM

Structure (SMILES): CC(C)(C)c1ccc(Cc2cccn(-c3ccc4c(c3)OCCO4)c2=O)cc1
- IC50 [1]: > 4 µM
- IC50 [2]: > 4 µM
- EC50 [3]: > 4 µM

Structure (SMILES): CC(C)(C)c1ccc(-c2ccnc(Nc3ccc4c(c3)OCCO4)c2)cc1
- IC50 [1]: 0.23 µM
- IC50 [2]: 1.3 µM
- EC50 [3]: > 4 µM

Structure (SMILES): CC(C)(C)c1ccc(/C=C2\CCCN(c3ccc4c(c3)OCCO4)C2=O)cc1
- IC50 [1]: > 4 µM
- IC50 [2]: > 4 µM
- EC50 [3]: > 4 µM
